FLuc inh counter – inhibits firefly luciferase, flagging false hits in luciferase inhibition screens | actives 1.5% (n = 200,000) | inhibition, % at 10 µM | ATPLite firefly luciferase biochemical luminescence, 10 min | P08659 | AID 1006;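 active = inhibition above about 50% when tested at 10 µM, limit read from the data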
Target sequence (P08659 whole entry, looked up): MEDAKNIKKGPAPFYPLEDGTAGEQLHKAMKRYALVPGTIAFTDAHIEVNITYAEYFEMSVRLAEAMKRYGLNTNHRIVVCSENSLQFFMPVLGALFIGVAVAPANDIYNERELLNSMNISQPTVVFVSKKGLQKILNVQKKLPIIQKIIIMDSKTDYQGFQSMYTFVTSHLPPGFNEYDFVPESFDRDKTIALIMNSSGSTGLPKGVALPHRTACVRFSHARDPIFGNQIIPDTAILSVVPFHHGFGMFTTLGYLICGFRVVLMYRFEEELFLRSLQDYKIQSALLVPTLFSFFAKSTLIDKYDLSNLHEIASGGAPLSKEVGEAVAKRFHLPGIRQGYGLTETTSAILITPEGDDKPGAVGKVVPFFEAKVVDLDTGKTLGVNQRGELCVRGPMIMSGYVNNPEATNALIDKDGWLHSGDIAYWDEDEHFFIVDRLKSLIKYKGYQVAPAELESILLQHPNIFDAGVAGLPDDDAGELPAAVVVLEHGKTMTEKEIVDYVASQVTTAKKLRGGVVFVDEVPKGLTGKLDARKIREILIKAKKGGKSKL
NF-kB neuron act – raises NF-kB expression in human neuronal cells. fold change at 12.5 µM. NF-kB reporter expression; active compounds read high. AID 1239. actives 1.6% (n = 190,000); in the data active = fold change above about 3.3
APP 5'UTR act – activates APP 5'UTR luciferase reporter; activation, % at 2 µM; actives 1% (n = 190,000); AID 1276; SH-SY5Y APP 5'UTR luciferase reporter, luminescence; zero percent = DMSO vehicle wells;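 active = activation above a set limit, based on mean plus 3 SD of controls, cut at about 140% in these data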
FLuc act counter – firefly luciferase counter-screen for stimulation assays | AID 1027 | 200,000 tested, under 10 active | P08659 | activation factor at 10 µM | ATPlite luciferase biochemical, luminescence, 10 min; 0 = ATP-free wells, 1 = DMSO control;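 active = luciferase activation factor, scaled between plate controls, of at least 2 with compound at 10 µM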
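assay system = Luciferase/luciferin detection reagent, cell-free biochemical luciferase assay | also added = ATP substrate | times = 10 min post-reagent at room temperature | measured by = luminescence from luciferase reaction | measure = luciferase activation, seen as luminescence increase over controls | benchmarks = low control with PBS replacing ATP, high control enzyme plus ATP without compound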
STAT1 activator – activators of IFN-gamma induced STAT1 signaling. NIH 3T3 STAT1-luciferase reporter, luminescence; 100% = IFN-gamma alone, no compound. activation (% of control), % at 5.5 µM. actives 2.6% (n = 200,000);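 active = activation above the screen-wide mean activation plus 3 SD, cut at about 130% in these data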
A number is an active result; i = inactive; nt = no result shown. Rows were chosen to be rich in hits. Some 4.1% of all compounds tested hit in one or more screens of this group.

SMILES	FLuc inh counter	NF-kB neuron act	APP 5'UTR act	FLuc act counter	STAT1 activator
N/C(=N\OC(=O)COc1ccc(Cl)cc1Br)c1cccnc1	i	i	i	i	146
CCOCCCNC(=O)C(c1ccc(C)cc1)N(Cc1cccs1)C(=O)CNC(C)=O (stereo not drawn)	i	i	i	i	i
COc1ccc(-c2csc(NC(=O)CC(C)C)n2)cc1	i	i	i	i	i
c1cn2cc(CSC3CCCCC3)nc2s1	i	i	i	i	133.7
O=C(NC1C(=O)NNC1c1ccccc1)c1ccc(F)cc1 (stereo not drawn)	i	i	i	i	129
COc1ccc(-c2cc3nnc(-c4ccccc4)nc3s2)cc1	i	i	i	i	135
CC(C)(C)NC(=O)NC(=O)COc1ccccc1C#N	i	i	186.6	i	140.3
O=C(NCC(c1cccs1)N1CCOCC1)c1cc([N+](=O)[O-])cc([N+](=O)[O-])c1 (stereo not drawn)	i	i	i	i	i
CCCCOc1ccc(C(=O)Oc2ccc(C)nc2)cc1	i	i	i	i	i
Nc1ccc2oc(=O)c3ccccc3c2c1	i	i	i	i	134.2
COc1ccccc1Oc1ncnc2c1oc1ccccc12	i	i	i	i	i
Cc1nn(-c2ccccc2)c(C)c1C(=O)NCc1ccc(F)cc1	i	i	i	i	i
COc1cc(OC)c(OC)cc1CNCCNC(=O)c1nonc1N	i	i	i	i	i
COC(c1ccccc1)c1nnc(CCC(=O)N(C)C(C2CC2)C2CC2)o1 (stereo not drawn)	i	i	i	i	131.3
COc1ccc(C(=O)Nc2nc(C)c(C(=O)N(C)C)s2)cc1OC	i	i	i	i	i
O=C(NCc1ccc2c(c1)OCO2)c1cc2ncc(Br)cn2n1	i	i	i	i	i
COc1cc(C(=O)Nc2cccc(-c3nc4cc(C)ccc4o3)c2)cc(OC)c1OC	i	i	i	i	i
CN1CCN(c2nc(-c3cc4ccccc4o3)cs2)CC1	i	i	i	i	129
COc1ccc(-c2cc(C(=O)OC(C)C(=O)Nc3c(C)n(C)n(-c4ccccc4)c3=O)c3ccccc3n2)cc1 (stereo not drawn)	i	i	i	i	i
COc1cccc(-c2ccc(SCc3ccccn3)nn2)c1	i	i	i	i	i
COc1ccc(OCCSc2nnc(Cc3cccc4ccccc34)n2N)cc1	i	i	i	i	i
Cc1ccnc(NC(c2cccnc2)c2ccc3cccnc3c2O)c1 (stereo not drawn)	i	i	i	i	i
COc1ccc(-c2nnc(SCC(=O)Nc3ccccc3OC)o2)cc1	i	4.13	i	i	i
CCN=c1scc(C)n1/N=C/c1ccsc1	i	3.65	i	i	150.1
N[C@@H](CO)c1nnc([C@H](CCC(=O)O)NC(=O)C2CCNCC2)o1	i	i	i	i	i
SMILES	FLuc inh counter	NF-kB neuron act	APP 5'UTR act	FLuc act counter	STAT1 activator
COc1ccc(/C=N/NC(=O)CSCC(=O)Nc2ccccc2)cc1OC	i	i	i	i	i
COc1ccc(Nc2cnn(-c3nc4ccccc4s3)c(=O)c2Cl)cc1	i	i	i	i	i
COc1ccc(Nc2nc(C)c3ccccc3n2)cc1	i	i	i	i	134
Cc1ccc(NC(=O)c2cc3ccccc3o2)cc1S(=O)(=O)N(C)C	72.5	5.25	i	i	143.2
COc1cccc(NC(=O)COC(=O)c2nc3nccc(C)n3n2)c1	i	i	i	i	i
O=S(=O)(Nc1ccc(-c2cn3ccsc3n2)cc1)c1ccc2c(c1)OCCO2	i	i	i	i	i
Cc1ccccc1N1CCN(C(=O)c2ccccc2NC(=O)c2ccccc2C(=O)O)CC1	i	i	i	i	i
Cc1cccc(OCCOCCSc2ncccn2)c1	i	i	i	i	i
Cc1cc(NC(=O)c2cccc(Oc3ccccc3)c2)n[nH]1	71	i	i	i	i
COc1cc(-c2ccccc2)nc2ccccc12	i	i	i	i	i
COC(=O)c1ccc(Sc2nnnn2-c2ccccc2)c([N+](=O)[O-])c1	i	3.96	i	i	i
COc1ccc(-c2nnc(NC(=O)C(C)C)s2)c(OC)c1	i	i	i	i	133
COCc1cc(C)nc2sc(C(=O)Nc3nccs3)c(N)c12	i	i	i	i	132
CCCCc1ccc(-c2nc(N)n[nH]2)cc1	68.5	i	i	i	i
Cc1ccc(C(=O)NS(=O)(=O)c2ccc(N=NN(C)C)cc2)cc1	i	i	i	i	i
CCCc1nnc(NC(=O)c2cccc(OC)c2)s1	i	i	i	i	134
Cc1ccc(C(=O)ONc2ccc(N=NC(=O)c3ccccc3O)cc2)cc1	i	i	i	i	i
COc1ccc(-c2nnc(SCC(=O)Nc3cccc(Cl)c3)o2)cc1	i	i	213.7	i	i
CN=c1scc(-c2cccs2)n1/N=C/c1ccc(O)c(O)c1O	98	5	i	i	i
CCCCCCNCC1OCc2ccccc2CO1	i	i	i	i	i
CCOc1ccc(N=Nc2c(=O)[nH]n3c(=O)cc(C)[nH]c23)cc1	64	i	i	i	i
COC(=O)c1ccc(NN=Nc2ccc(C)cc2)cc1	i	i	i	i	137.0
O=C(/C=C/Nc1ccc(F)cc1F)c1cccs1	98	3.8	i	i	i
Cc1csc(C(C#N)C(=O)c2cc3ccccc3o2)n1 (stereo not drawn)	87.8	i	i	i	i
C=CCc1cccc2cc(C(=O)N(CC)CC)c(=O)oc12	i	i	i	i	i
SMILES	FLuc inh counter	NF-kB neuron act	APP 5'UTR act	FLuc act counter	STAT1 activator
CC(=O)OCC(OC(C)=O)C(OC(C)=O)C(OC(C)=O)C(=O)Nc1cccc(C)c1 (stereo not drawn)	nt	nt	i	nt	nt
COc1ccccc1NC(=O)c1ccc(CSc2ncccn2)cc1	i	i	i	i	i
O=[N+]([O-])c1cccc(-c2ccc(SCc3ccccn3)nn2)c1	i	i	i	i	135.2
Cc1c(/C=C/C(=O)c2ccc(O)cc2)cnn1C	58	i	i	i	i
CCc1n[n+](CC(=O)c2ccccc2)c(N)s1	70	i	142	i	i
CN(C)c1ccc(N/C=C/C(=O)c2ccc(F)cc2)cc1	58	4.6	i	i	i
COc1ccccc1Oc1ccc(N/C=C/C(=O)c2ccco2)cc1	i	5.2	i	i	143
O=[N+]([O-])c1cccc(CSc2nc3ccccc3[nH]2)c1	i	i	i	i	i
O=C(N/N=C1/CC2C=CCC12)c1ccco1 (stereo not drawn)	i	i	i	i	133.6
CC(=O)N(c1ccccc1)c1nnc(-c2cnc(C)cn2)s1	i	3.5	137	i	i
CCn1cc(S(=O)(=O)CC(=O)Nc2ccc(OC)cc2)c2ccccc21	i	i	i	i	i
COc1cccc(-c2cc(C(=O)Nc3cccnc3)no2)c1	64	4.9	i	i	132
CCc1nnc(NC(=O)c2ccncc2)s1	i	i	i	i	i
COC(=O)c1sccc1NC(=O)COc1ccc(F)cc1Cl	i	i	i	i	i
Nc1c(N)c2ccccc2oc1=O	i	i	i	i	i

Screening data from PubChem.
